Reference: article PMC10993231 (RSC Advances, 2024)

Test: Stability of radiolabeled peptide in human plasma
Type: in vitro ADME
Settings: 37 °C, TLC read-out
In short: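 The peptide was dissolved in DMSO and diluted with water, then iodinated with 131I (3 mCi) and chloramine-T in 0.05 mol L−1 PBS, pH 7.4. The mixture was vortexed 2 min at room temperature and the reaction stopped with sodium metabisulfite. The 131I-peptide was incubated with human plasma at 37 °C for up to 72 h to gauge proteolytic degradation.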

With ^131I-cWIWLYA (head to tail) the “Radioactivity remaining after incubation in human plasma” value (5 h incubation) was greater than 90% and the “Radioactivity remaining after incubation in human plasma” value (72 hours incubation) was 57.5%.
